# Screens deposited in PubChem BioAssay by Johns Hopkins Ion Channel Center.
# MrgX1 agonist = agonists of human MrgX1 receptor, primary screen, HEK293 cells, Fluo-4 calcium flux | B-score at 10 µM | 0.44% of 310,000 active | Mas-related G-protein coupled receptor member X1 (Homo sapiens), Q96LB2 | Fluo-4 calcium fluorescence, agonist mode; stronger effect = higher value;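 active means calcium response B-score plate-corrected fluorescence ratio at least 3 library SD, with starting fluorescence B-score inside 5 SD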
# Target sequence (Q96LB2 whole entry, looked up): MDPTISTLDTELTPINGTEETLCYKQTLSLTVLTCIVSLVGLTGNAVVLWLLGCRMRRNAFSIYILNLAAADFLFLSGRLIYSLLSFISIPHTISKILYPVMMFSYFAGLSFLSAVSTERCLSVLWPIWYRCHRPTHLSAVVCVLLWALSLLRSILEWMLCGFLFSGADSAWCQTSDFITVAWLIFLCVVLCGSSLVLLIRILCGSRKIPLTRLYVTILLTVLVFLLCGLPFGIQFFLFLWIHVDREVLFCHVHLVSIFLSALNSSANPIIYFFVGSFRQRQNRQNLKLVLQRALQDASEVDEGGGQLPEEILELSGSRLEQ
#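 Test system: HEK293 cells stably expressing human MrgX1 receptor; amount: 15,000 cells per well; doses: compound delivered in addition one of three; times: overnight plating before 1 h dye loading; detection: Fluo-4 NW calcium-flux fluorescence, kinetic read; read-out basis: B-scored fluorescence response ratio; controls: positive and negative controls per plate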
# MrgX1 PAM = positive allosteric modulators of MrgX1, primary screen, HEK293 cells, Fluo-4 calcium flux. FDSS; stronger effect = higher value. 0.63% of 310,000 active. B-score at 10 µM;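 active means plate-corrected calcium response at least 3 library SD above typical, normal starting fluorescence, not activating the receptor alone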;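 further: compound read alongside a low EC10 to EC30 dose of BAM8-22 agonist; peak minus trough fluorescence over baseline measured at the second addition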
# RGS4 pot = RGS4 potentiators or activators, primary screen, cell-based, HEK293 M3R inducible RGS4, calcium flux | carbachol calcium flux Fluo4; stronger effect = lower value | B-score at 10 µM | 0.92% of 310,000 active | AID 463111, 2010;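 active means B-score of the integrated calcium signal more than 4 SD below the library mean, with starting fluorescence not abnormally high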;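 further: negative B-score means reduced calcium response which marks RGS4 activation or potentiation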
#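 Material: M3R-expressing HEK293 line, RGS4 induced by doxycycline | Schedule: Overnight RGS4 induction, 30 min dye load 37 °C, 20 min compound RT | Measured by: Fluo4 fluorescence kinetic imaging of calcium | Read-out: Integrated calcium ratio converted to B score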
# MrgX1 antag = antagonists of human MrgX1 receptor, primary screen, HEK293 cells, Fluo-4 calcium flux | BAM8-22 antagonism; stronger effect = lower value | Mas-related G-protein coupled receptor member X1 (Homo sapiens), Q96LB2 | 1.3% of 310,000 active | B-score at 10 µM;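 active means calcium-response B-score plate-corrected more than 3 library SD below zero, starting fluorescence within 5 deviations, no agonist response on first addition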;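 further: peak minus trough fluorescence over baseline after final BAM8-22 challenge near maximal dose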
# RGS4 inh = RGS4 inhibitors, primary screen, cell-based, HEK293 M3R inducible RGS4, calcium flux. B-score at 10 µM. AID 463165, 2010. Fluo-4 calcium flux; stronger effect = higher value; triggered by carbachol at its EC20. 0.45% of 310,000 active;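 active means B-score, a plate-corrected calcium signal, over three deviations above library mean, with baseline fluorescence within five deviations of library mean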;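 further: RGS4 expression induced by doxycycline in cells with stable M3 receptor; B-score is computed from the integrated fluorescence ratio over baseline after carbachol; higher B-score means a larger calcium signal and so more RGS4 inhibition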
# Target sequence (P49798 whole entry, looked up): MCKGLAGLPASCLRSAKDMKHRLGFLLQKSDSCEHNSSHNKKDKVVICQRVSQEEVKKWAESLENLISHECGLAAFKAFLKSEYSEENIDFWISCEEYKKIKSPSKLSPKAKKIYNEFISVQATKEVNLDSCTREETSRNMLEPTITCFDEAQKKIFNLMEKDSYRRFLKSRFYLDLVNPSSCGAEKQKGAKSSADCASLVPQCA
# MrgX1 PAM conf = MrgX1 positive allosteric modulators, duplicate retest, confirmation, HEK293 cells, Fluo-4 calcium flux | shares compounds with MrgX1 PAM | Fluo-4 calcium fluorescence, FDSS | activation (ratio percentage), % at 10 µM | 13% of 1,200 active | AID 602413, 2012;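 active means ratio at least 3 SD above the weak peptide control, stable starting fluorescence, no direct agonism earlier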;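 further: compound followed by low BAM8-22 agonist challenge near EC20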
# MrgX1 antag conf = MrgX1 receptor antagonists, duplicate retest, confirmation, HEK293 cells, Fluo-4 calcium flux | shares compounds with MrgX1 antag | BAM8-22 calcium flux; stronger effect = lower value | remaining BAM8-22 calcium response % of control (stronger effect = lower value), % at 10 µM | 19% of 2,300 active | AID 602420, 2012;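 active means remaining agonist calcium response no higher than 100% minus 3 SD of agonist-only control wells, with starting fluorescence near control levels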;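 further: agonist BAM8-22 given at a near maximal EC90 to ECmax level; peak minus minimum fluorescence divided by baseline after agonist addition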
# HEK293 Ca flux = nonspecific calcium signal in parental HEK293, confirmation, counter-screen for MrgX1 antagonist project, parental HEK293 cells, Fluo-4 calcium flux | shares compounds with MrgX1 antag | Fluo-4 calcium fluorescence, FDSS | fluorescence ratio F(max-min)/F0 at 10 µM | 2% of 4,000 active | AID 624111, 2012;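 active means duplicate-averaged calcium fluorescence ratio at least three times the standard deviation of buffer wells, a nonspecific response in parental cells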
# HEK293 Ca counter = calcium response in parental HEK293 cells, primary screen, counter-screen for MrgX1 allosteric activator project, cell-based, Fluo-4 calcium flux, duplicate; 0.4% of 4,000 active; fluorescence ratio F(max-min)/F0 at 10 µM; Fluo-4 fluorescence ratio; stronger effect = higher value; shares compounds with MrgX1 antag; AID 624114, 2012;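 active means calcium fluorescence ratio, averaged over duplicates, at least 3 SD of the buffer-well ratio, meaning a nonspecific response in receptor-free cells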;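 further: untransfected parental HEK293 lacking MrgX1 used as counterscreen for MrgX1 allosteric activators; fluorescence change taken during the second addition on a kinetic imager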
# HEK293 Ca cntr2 = calcium response in parental HEK293 cells, primary screen, counter-screen for MrgX1 agonist project, cell-based, Fluo-4 calcium flux, duplicate, agonist mode; fluorescence ratio F(max-min)/F0 at 10 µM; Fluo-4 calcium fluorescence (FDSS); stronger effect = higher value; shares compounds with MrgX1 antag; 8.7% of 4,000 active;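 active means calcium fluorescence ratio at least three times the spread of buffer wells, meaning a non-specific response in parental cells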
# Numbers without * were called inactive; i = inactive; · = not tested or not shown. Shown are actives, neighbours in structure and some others; about 3.5% of the full set was active somewhere.
SMILES,MrgX1 agonist,MrgX1 PAM,RGS4 pot,MrgX1 antag,RGS4 inh,MrgX1 PAM conf,HEK293 Ca flux,HEK293 Ca counter,HEK293 Ca cntr2,others
c1cn2c(NC3CCCCC3)c(-c3ccc(SC4CCCCC4)cc3)nc2cn1,i,i,i,i,i,·,·,·,·,
CCC1CCCCN1CCCNC(=O)C1CCCN(S(=O)(=O)N2CC(C)CC(C)C2)C1 (stereo not drawn),i,i,i,i,i,·,·,·,·,
COc1ccc(N2CCN(CC(O)COCc3ccccc3)CC2)cc1 (stereo not drawn),i,7.7*,i,i,i,i,i,i,i,
Cc1ccc(OCC(=O)Nc2ccccc2-c2ccccc2)cc1,i,6.6*,i,i,i,i,i,i,i,
COC(=O)c1ccc(NC(=S)NC2CCCCC2)cc1,i,i,i,i,i,·,·,·,·,
O=C(COC(=O)c1cccs1)c1ccccc1,i,18*,i,i,i,i,i,i,i,
Cc1cc(SCC(=O)c2ccc(O)c(O)c2)nc2ccccc12,i,11*,i,i,i,i,i,i,i,
O=C(N/N=C/c1c(O)ccc2ccccc12)c1ccc(CO)nc1,i,i,i,i,i,·,·,·,·,
COc1ccc(-c2csc(=NCCO)n2-c2ccccc2)cc1,i,8.7*,i,-5.8*,i,20%*,i,i,i,MrgX1 antag conf=i
O=C(CSC1=NCCN1)NC(c1ccccc1)c1ccccc1,i,13*,i,i,i,i,i,i,i,
CC(=O)NC(CC(=O)N(Cc1ccccc1)c1cccc(C)c1)c1ccccc1 (stereo not drawn),i,8.6*,i,i,i,i,i,i,99*,
O=C1NCC(c2ccccc2)C1C(=O)N/N=C\c1ccc(-c2cccc(Cl)c2Cl)o1 (stereo not drawn),i,i,i,i,i,·,·,·,·,
COCc1ccc(CN2CCCCC2C(=O)Nc2ccc(Oc3ccccc3)nc2)o1 (stereo not drawn),i,i,i,i,i,·,·,·,·,
CCOC(=O)c1c(-c2ccsc2)csc1N,i,8.6*,i,i,i,i,i,i,i,
Cc1ccc(C)c(NS(=O)(=O)c2ccc3[nH]c(=O)oc3c2)c1,i,i,i,-5.3*,i,·,i,i,i,MrgX1 antag conf=i
Cc1cc(Cl)cc(Br)c1OCCCCn1cncn1,i,6.9*,i,i,i,i,i,i,i,
CCc1ccc(NC(=O)CSc2nnnn2-c2cccnc2)cc1,i,i,i,i,i,·,·,·,·,
COc1cc(/C=C2\COC/C(=C\c3ccc(O)c(OC)c3)C2=O)ccc1O,i,i,i,i,i,·,·,·,·,
COc1ccc(/C=C/C(=O)CC(O)(c2ccccc2)C(F)(F)F)cc1 (stereo not drawn),i,i,i,i,i,·,·,·,·,
COc1cccc(C(C)NC(=O)c2ccncc2)c1 (stereo not drawn),i,i,i,i,i,·,·,·,·,
Cc1nnc(Sc2c(N)n(C)c(=O)n(C)c2=O)s1,i,11*,i,i,i,i,i,i,i,
Nc1nc2n(n1)C(c1cccc(Cl)c1)CC(c1ccc(F)cc1)N2 (stereo not drawn),i,9.7*,i,i,i,i,i,i,i,
CCn1c(=S)sc2c(=O)n(CC(=O)Nc3ccccc3C(F)(F)F)c(C)nc21,i,i,i,i,i,·,·,·,·,
COC(=O)c1ccc(NS(=O)(=O)c2ccc(Cl)cc2)o1,i,22*,i,i,i,12%*,i,i,i,
CCOC(=O)c1c(NC(=O)Cn2cnc([N+](=O)[O-])n2)sc2c1CCC(C)C2 (stereo not drawn),i,i,i,i,i,·,·,·,·,
SMILES,MrgX1 agonist,MrgX1 PAM,RGS4 pot,MrgX1 antag,RGS4 inh,MrgX1 PAM conf,HEK293 Ca flux,HEK293 Ca counter,HEK293 Ca cntr2,others
CCOc1ccc(CC(=O)Nc2cc(=O)n(C)c(=O)n2C)cc1,i,i,i,i,i,·,·,·,·,
CCOc1ccc(-c2[nH]ncc2-c2ccccc2)c(O)c1,i,13*,i,i,i,17%*,i,i,i,
O=C(Nc1nc2n(n1)C(c1ccccc1)CC(c1ccc(Cl)cc1)N2)c1ccco1 (stereo not drawn),i,7.3*,i,i,i,i,i,i,i,
CSc1ccc(CN2CCC(Oc3cccc(C(=O)N4CCCC4)c3)CC2)cc1,i,i,i,i,i,·,·,·,·,
COc1ccc(C2(C(=O)Nc3ccc(OC)cc3OC)CCCC2)cc1,i,12*,i,i,i,i,i,i,i,
COc1cccc(CN2CCCN(S(=O)(=O)c3ccc(Br)cc3)CC2)c1,i,i,i,i,i,·,·,·,·,
CCC(=O)N1CCN(c2ccc(NC(=O)COc3ccc(C)cc3C)cc2)CC1,i,i,i,i,i,·,·,·,·,
Cc1nc2ccccc2c2oc(C(=O)NC3CC3)cc12,i,i,i,i,i,·,·,·,·,
CCC1CN(C(=O)N2CCC(C(=O)NCc3cccc(OC)c3OC)CC2)c2cc(C)ccc2O1 (stereo not drawn),i,i,i,i,i,·,·,·,·,
CC(C)(C)c1csc(SCC(=O)Nc2ccc(Cl)cn2)n1,i,19*,i,i,i,5.1%*,i,i,i,
OCCn1c(-c2ccc(F)cc2)csc1=Nc1ccccc1,i,13*,i,i,i,i,i,i,i,
